Data from ChEMBL document CHEMBL4130635, “2,4-Diaminoquinazolines as Dual Toll-like Receptor (TLR) 7/8 Modulators for the Treatment of Hepatitis B Virus” (J Med Chem, 2018).
Calls of active or inactive are those of the source. No cut-off for these calls is given here.

Key:
[1] = Protein binding in rat plasma fraction at 5 uM after 4.5 hrs LC-MS/MS-based rapid equilibrium dialysis method; type: ADME, cell-free; conditions: read-out: PPB (converted)
[2] = Cmax in C57BL/6J mouse liver at 10 mg/kg, po by LC-MS analysis; type: ADME, organism-based; design: dose 10 mg/kg, route oral
Summary of the method: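 Healthy C57BL/6 mice, groups of 15, given a single oral dose (0.3, 1, 3, 10 or 30 mg/kg) in 20% HP-β-CD. Blood drawn at 0.5 h. Three mice per group sacrificed at 0.5, 1, 2, 4 or 7 h, and compound in plasma and liver measured by LC−MS. Values rounded to whole numbers.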

[3] = AUC (0 to last) in C57BL/6J mouse liver at 0.3 mg/kg, po by LC-MS analysis; type: ADME, organism-based; conditions: in vivo
Summary of the method: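 Healthy C57BL/6 mice were dosed once by mouth at 0.3, 1, 3, 10 or 30 mg/kg in 20% HP-β-CD, in groups of 15 per dose. Three mice per group were sacrificed at 0.5, 1, 2, 4 or 7 h, and plasma and liver compound levels were measured by LC–MS. Values were rounded to whole numbers.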

Plasma [4] = assay: Induction of IFNalpha levels in C57BL/6J mouse plasma at 10 mg/kg, po by ELISA; type: functional
Liver [5] = assay: Induction of IFNalpha levels in C57BL/6J mouse liver at 0.3 mg/kg, po by ELISA (reference value: 30 pg/g); type: functional
Plasma [6] = assay: Effect on cytokine profile in C57BL/6J mouse plasma assessed as IFNgamma levels at 10 mg/kg, po by multiplex assay; type: functional
Summary of the method: (§1)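 Single oral gavage in 20% HP-β-CD to healthy C57BL/6 mice, groups of 15 at 0.3, 1, 3, 10 or 30 mg/kg. Three mice per group sacrificed at 0.5, 1, 2, 4 or 7 h. Plasma and liver cytokines by multiplex, maximum level reported, rounded to nearest multiple of 5.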

Plasma [7] = assay: Effect on cytokine profile in C57BL/6J mouse plasma assessed as IFNgamma levels at 30 mg/kg, po by multiplex assay; type: functional; summary of the method: as §1
Liver [8] = assay: Effect on cytokine profile in C57BL/6J mouse liver assessed as IFNgamma levels at 10 mg/kg, po by multiplex assay; type: functional; summary of the method: as §1
Plasma [9] = assay: Proinflammatory activity in C57BL/6J mouse plasma assessed as IL-1beta levels at 3 mg/kg, po by multiplex assay (reference value: 60 pg/ml); type: functional
Liver [10] = assay: Proinflammatory activity in C57BL/6J mouse liver assessed as IL-1beta levels at 0.3 mg/kg, po by multiplex assay; type: functional
Liver [11] = assay: Proinflammatory activity in C57BL/6J mouse liver assessed as IL-1beta levels at 30 mg/kg, po by multiplex assay; type: functional
Plasma [12] = assay: Proinflammatory activity in C57BL/6J mouse plasma assessed as CXCL-1 levels at 1 mg/kg, po by multiplex assay (reference value: 230 pg/ml); type: functional
Liver [13] = assay: Anti-inflammatory activity in C57BL/6J mouse liver assessed as IL-10 levels at 3 mg/kg, po by multiplex assay (reference value: 2 pg/g); type: functional; summary of the method: as §1
Plasma [14] = assay: Proinflammatory activity in C57BL/6J mouse plasma assessed as TNFalpha levels at 10 mg/kg, po by multiplex assay (reference value: 70 pg/ml); type: functional
Plasma [15] = assay: Anti-inflammatory activity in C57BL/6J mouse plasma assessed as IL-10 levels at 0.3 mg/kg, po by multiplex assay (reference value: 120 pg/ml); type: functional; summary of the method: as §1
Plasma [16] = assay: Anti-inflammatory activity in C57BL/6J mouse plasma assessed as IL-10 levels at 3 mg/kg, po by multiplex assay (reference value: 120 pg/ml); type: functional; summary of the method: as §1
Liver [17] = assay: Anti-inflammatory activity in C57BL/6J mouse liver assessed as IL-10 levels at 10 mg/kg, po by multiplex assay (reference value: 2 pg/g); type: functional; summary of the method: as §1
Cynomolgus monkey [18] = assay: Plasma concentration in cynomolgus monkey at 30 mg/kg, po by LC-MS analysis; type: ADME, organism-based, Macaca fascicularis; conditions: in vivo
Cynomolgus monkey [19] = assay: Effect on cytokine profile in cynomolgus monkey plasma assessed as IL-15 levels at 9 mg/kg, po after 24 hrs by Luminex assay (reference value: 20 pg/ml); type: functional, Macaca fascicularis
Summary of the method: (§2)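 Healthy cynomolgus monkeys given single oral doses of 1, 3, 9 and 30 mg/kg, with a 2-week wash-out planned between doses. Systemic cytokine levels in plasma were sampled at 0.5, 1, 2, 4, 9 and 24 h postdose.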

Cynomolgus monkey [20] = assay: Effect on cytokine profile in cynomolgus monkey plasma assessed as IL-15 levels at 30 mg/kg, po after 24 hrs by Luminex assay (reference value: 20 pg/ml); type: functional, Macaca fascicularis; summary of the method: as §2
Cynomolgus monkey [21] = assay: Activation of monocytes in cynomolgus monkey plasma assessed as upregulation of IL1Ra levels at 9 mg/kg, po after 24 hrs by Luminex assay (reference value: 320 pg/ml); type: functional, Macaca fascicularis
Cynomolgus monkey [22] = assay: Activation of monocytes in cynomolgus monkey plasma assessed as upregulation of MIP1 levels at 9 mg/kg, po after 24 hrs by Luminex assay (reference value: 37 pg/ml); type: functional, Macaca fascicularis
Cynomolgus monkey [23] = assay: Induction of G-CSF in cynomolgus monkey plasma at 1 mg/kg, po after 24 hrs by Luminex assay (reference value: 85 pg/ml); type: functional, organism-based; conditions: Macaca fascicularis; summary of the method: as §2
Cynomolgus monkey [24] = assay: Induction of G-CSF in cynomolgus monkey plasma at 3 mg/kg, po after 24 hrs by Luminex assay (reference value: 85 pg/ml); type: functional, organism-based; conditions: Macaca fascicularis; summary of the method: as §2
Cynomolgus monkey [25] = assay: Induction of G-CSF in cynomolgus monkey plasma at 9 mg/kg, po after 24 hrs by Luminex assay (reference value: 85 pg/ml); type: functional, Macaca fascicularis; summary of the method: as §2
Mus musculus = assay: Toxicity in C57BL/6J mouse assessed as change in body temperature at 1 to 30 mg/kg, po; type: organism-based; conditions: in vivo
Cynomolgus monkey [26] = assay: Toxicity in cynomolgus monkey assessed as induction of clinical pathology changes up to 30 mg/kg, po; type: organism-based, Macaca fascicularis; conditions: in vivo
[27] = target: T1, TLR7 and TLR8 (Homo sapiens) (UniProt Q9NYK1+Q9NR97); assay: Agonist activity at TLR7/8 in human PBMCs co-cultured with primary human hepatocytes infected with HBV genotype C for 12 days assessed as increase in MIP-1alpha levels up to 5 uM measured after 42 days
T1 sequence (Q9NR97 whole entry, looked up): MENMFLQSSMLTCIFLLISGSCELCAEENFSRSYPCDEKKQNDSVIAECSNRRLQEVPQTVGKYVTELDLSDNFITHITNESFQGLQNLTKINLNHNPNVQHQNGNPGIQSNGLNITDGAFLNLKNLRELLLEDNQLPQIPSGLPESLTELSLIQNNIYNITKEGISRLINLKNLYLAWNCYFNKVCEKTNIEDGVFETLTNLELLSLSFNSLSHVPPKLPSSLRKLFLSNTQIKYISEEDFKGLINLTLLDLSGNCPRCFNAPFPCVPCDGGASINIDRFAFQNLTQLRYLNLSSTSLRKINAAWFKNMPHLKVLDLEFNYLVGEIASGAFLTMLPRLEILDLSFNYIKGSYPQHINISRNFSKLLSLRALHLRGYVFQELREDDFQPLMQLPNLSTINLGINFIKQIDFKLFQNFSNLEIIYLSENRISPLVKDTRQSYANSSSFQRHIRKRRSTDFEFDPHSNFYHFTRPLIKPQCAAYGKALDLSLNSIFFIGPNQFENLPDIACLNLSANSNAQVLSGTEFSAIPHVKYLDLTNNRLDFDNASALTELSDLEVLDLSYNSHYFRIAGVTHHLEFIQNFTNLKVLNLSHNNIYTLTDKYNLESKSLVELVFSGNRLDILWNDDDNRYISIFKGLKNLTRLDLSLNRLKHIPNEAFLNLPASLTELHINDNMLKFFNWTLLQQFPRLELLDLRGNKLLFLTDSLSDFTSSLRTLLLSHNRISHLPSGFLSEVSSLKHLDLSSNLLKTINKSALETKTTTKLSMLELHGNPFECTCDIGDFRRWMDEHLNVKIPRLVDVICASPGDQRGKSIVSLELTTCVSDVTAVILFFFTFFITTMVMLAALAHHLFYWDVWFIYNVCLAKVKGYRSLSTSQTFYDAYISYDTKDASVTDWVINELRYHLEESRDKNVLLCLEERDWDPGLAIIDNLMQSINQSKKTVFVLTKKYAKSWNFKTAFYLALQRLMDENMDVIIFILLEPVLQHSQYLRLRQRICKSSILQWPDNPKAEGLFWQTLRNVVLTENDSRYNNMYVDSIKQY
T1 sequence (Q9NYK1 whole entry, looked up): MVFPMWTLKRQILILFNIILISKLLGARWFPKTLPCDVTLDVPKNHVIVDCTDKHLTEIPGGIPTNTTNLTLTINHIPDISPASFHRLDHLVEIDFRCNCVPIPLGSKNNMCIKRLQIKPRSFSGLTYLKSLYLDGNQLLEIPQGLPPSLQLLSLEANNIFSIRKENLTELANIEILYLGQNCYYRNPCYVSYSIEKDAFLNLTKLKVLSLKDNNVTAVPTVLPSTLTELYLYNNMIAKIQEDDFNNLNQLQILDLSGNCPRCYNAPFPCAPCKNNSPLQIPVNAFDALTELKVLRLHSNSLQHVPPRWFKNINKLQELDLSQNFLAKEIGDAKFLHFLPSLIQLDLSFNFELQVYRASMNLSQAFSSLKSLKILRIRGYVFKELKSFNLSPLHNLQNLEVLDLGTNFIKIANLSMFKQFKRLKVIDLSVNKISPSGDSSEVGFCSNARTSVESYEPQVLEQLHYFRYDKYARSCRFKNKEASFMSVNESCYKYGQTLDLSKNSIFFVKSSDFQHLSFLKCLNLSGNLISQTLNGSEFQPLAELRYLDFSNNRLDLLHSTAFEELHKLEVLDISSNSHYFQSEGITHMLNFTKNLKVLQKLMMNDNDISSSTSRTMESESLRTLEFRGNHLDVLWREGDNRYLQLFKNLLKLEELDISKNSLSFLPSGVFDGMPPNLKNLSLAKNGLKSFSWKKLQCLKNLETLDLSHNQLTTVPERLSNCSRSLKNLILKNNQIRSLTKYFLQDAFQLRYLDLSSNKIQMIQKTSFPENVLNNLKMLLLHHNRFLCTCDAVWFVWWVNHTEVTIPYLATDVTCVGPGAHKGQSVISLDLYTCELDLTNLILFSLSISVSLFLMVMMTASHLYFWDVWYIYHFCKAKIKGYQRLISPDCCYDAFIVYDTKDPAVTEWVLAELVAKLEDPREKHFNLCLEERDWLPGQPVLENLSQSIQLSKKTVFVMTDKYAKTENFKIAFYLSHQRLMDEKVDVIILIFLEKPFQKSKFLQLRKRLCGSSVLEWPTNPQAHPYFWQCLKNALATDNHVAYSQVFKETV

[28] = target: T1, TLR7 and TLR8 (Homo sapiens); assay: Agonist activity at TLR7/8 in human PBMCs co-cultured with primary human hepatocytes infected with HBV genotype C for 12 days assessed as increase in MIP-1beta levels up to 5 uM measured after 42 days
[29] = target: T1, TLR7 and TLR8 (Homo sapiens); assay: Agonist activity at TLR7/8 in human PBMCs co-cultured with primary human hepatocytes infected with HBV genotype C for 12 days assessed as increase in IL-12p70 levels up to 5 uM measured after 42 days
[30] = Metabolic stability in mouse liver microsomes assessed as compound metabolized at 1 uM after 15 mins; type: ADME, microsome; conditions: read-out: Drug metabolism
Summary of the method: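 Mouse (M) or human (H) liver microsomes incubated with compound at 1 μM; percent metabolized after 15 min.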

[31] = Ratio of drug level in Sprague-Dawley rat liver to plasma at 10 mg/kg, po

**Q.** Which fraction unbound at 4.5 h, 5 µM [1] does the source give for `CCC[C@@H](CCO)Nc1nc(N)nc2c(F)cccc12` here?
**A.** The fraction unbound at 4.5 h, 5 µM was 0.47.

**Q.** What about the Cmax [2] of the same compound?
**A.** Its Cmax is 1420 ng/g.

**Q.** And the AUClast [3]?
**A.** Its AUClast is 25 ng·h/g.

**Q.** And the Activity (Plasma [4])?
**A.** Its Activity is greater than 3200 pg/mL.

**Q.** And the Activity (Liver [5])?
**A.** Its Activity is 100 pg/g.

**Q.** What about the Activity (Plasma [6]) of the same compound?
**A.** The Activity was 295 pg/mL.

**Q.** What about the Activity (Plasma [7]) of the same compound?
**A.** Its Activity is 1010 pg/mL.

**Q.** What about the Activity (Liver [8]) of the same compound?
**A.** Its Activity is 430 pg/g.

**Q.** And the Activity (Plasma [9])?
**A.** Its Activity is 40 pg/mL.

**Q.** What about the Activity (Liver [10]) of the same compound?
**A.** Its Activity is 9765 pg/g.

**Q.** And the Activity (Liver [11])?
**A.** The Activity was 56615 pg/g.

**Q.** And the Activity (Plasma [12])?
**A.** The Activity was 2155 pg/mL.

**Q.** What about the Activity (Liver [13]) of the same compound?
**A.** Its Activity is 1355 pg/g.

**Q.** And the Activity (Plasma [14])?
**A.** Its Activity is greater than 10000 pg/mL.

**Q.** What about the Activity (Plasma [15]) of the same compound?
**A.** The Activity was 345 pg/mL.

**Q.** What about the Activity (Plasma [16]) of the same compound?
**A.** The Activity was 1115 pg/mL.

**Q.** And the Activity (Liver [17])?
**A.** Its Activity is 2265 pg/g.

**Q.** And the Cp (Cynomolgus monkey [18])?
**A.** The Cp was 0.16 µg/mL.

**Q.** And the Activity (Cynomolgus monkey [19])?
**A.** Its Activity is 75 pg/mL.

**Q.** And the Activity (Cynomolgus monkey [20])?
**A.** The Activity was 85 pg/mL.

**Q.** What about the Activity (Cynomolgus monkey [21]) of the same compound?
**A.** Its Activity is 2455 pg/mL.

**Q.** What about the Activity (Cynomolgus monkey [22]) of the same compound?
**A.** The Activity was 310 pg/mL.

**Q.** And the Activity (Cynomolgus monkey [23])?
**A.** The Activity was “Below limit of detection”.

**Q.** And the Activity (Cynomolgus monkey [24])?
**A.** The Activity was “Below limit of detection”.

**Q.** What about the Activity (Cynomolgus monkey [25]) of the same compound?
**A.** Its Activity is 825 pg/mL.

**Q.** What about the Activity (Mus musculus) of the same compound?
**A.** The Activity was “Non-Toxic”.

**Q.** And the Activity (Cynomolgus monkey [26])?
**A.** The Activity was “Non-Toxic”.

**Q.** And the Activity [27]?
**A.** Its Activity is “Active”.

**Q.** And the Activity [28]?
**A.** The Activity was “Active”.

**Q.** And the Activity [29]?
**A.** Its Activity is “Active”.

**Q.** And the metabolised at 0.25 h, 1 µM [30]?
**A.** Its metabolised at 0.25 h, 1 µM is 93%.

**Q.** What about the Kp [31] of the same compound?
**A.** Its Kp is 16.
